# Laboratory results from ChEMBL document CHEMBL2146366, “Discovery of microsomal triglyceride transfer protein (MTP) inhibitors with potential for decreased active metabolite load compared to dirlotapide” (Bioorg Med Chem Lett, 2011).
# Calls of active or inactive are those of the source. The calls are words filed in the database; no cut-off is given here.
# Assays:
# Rattus norvegicus [1] = experiment: Antiobesity activity in high fat diet-induced obese Sprague-Dawley rat assessed as reduction in body weight at 10 mg/kg, po administered with 25% SDD formulation daily for 3 days relative to dirlotapide; type: functional; design: scale not given: the % may be the effect or the level left
# Rattus norvegicus [2] = experiment: Antiobesity activity in high fat diet-induced obese Sprague-Dawley rat assessed as reduction of body weight at 3 mg/kg, po qd for 7 days relative to control; type: functional; design: scale not given: the % may be the effect or the level left
# Procedure, shortened: (§1)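 Seven-day rat study: once-daily oral dosing at 3, 10 or 30 mg/kg, with 1, 3 and 100 mg/kg also used for one series. Compounds were given as spray-dried dispersions in hydroxypropylmethylcellulose acetate succinate. Food intake, body weight, liver TG and serum ALT were measured against vehicle. Systemic exposure was reported as AUC (ng h/mL). Significance versus vehicle was set at P ≤ 0.05.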
# Rattus norvegicus [3] = experiment: Antiobesity activity in po dosed high fat diet-induced obese Sprague-Dawley rat assessed as reduction of body weight administered daily for 3 days; type: functional; details: 72 h, read-out: MED
# Rattus norvegicus [4] = experiment: Antiobesity activity in high fat diet-induced obese Sprague-Dawley rat assessed as reduction of food intake at 10 mg/kg, po qd for 7 days relative to control; type: functional; design: scale not given: the % may be the effect or the level left; procedure, shortened: as §1
# Rattus norvegicus [5] = experiment: Toxicity in high fat diet-induced obese Sprague-Dawley rat assessed as change in serum ALT level at 30 mg/kg, po qd for 7 days relative to control; type: organism-based; design: dose 30 mg/kg, route oral; details: in vivo, 168 h
# Procedure, shortened: (§2)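 Seven-day study in high-fat-diet rats. Compound was given once daily by mouth as a spray-dried dispersion, with vehicle controls. Serum ALT was measured alongside food intake, body weight, liver TG and systemic exposure (AUC). ALT is expressed as % change versus vehicle, with significance set at P ≤ 0.05.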
# Rattus norvegicus [6] = experiment: Drug metabolism in rat assessed as formation of N-(2-((4-fluorobenzyl)(methyl)amino)-2-oxo-1-phenylethyl)-2-(4'-(1-hydroxy-2-methylpropan-2-yl)biphenyl-2-ylcarboxamido)quinoline-6-carboxamide at 30 mg/kg, po administered as single dose; type: ADME, organism-based; design: dose 30 mg/kg, route oral; details: in vivo
# Rattus norvegicus [7] = experiment: Toxicity in high fat diet-induced obese Sprague-Dawley rat assessed as change in serum ALT level at 10 mg/kg, po qd for 7 days relative to control; type: organism-based; design: dose 10 mg/kg, route oral; details: in vivo, 168 h; procedure, shortened: as §2
# Rattus norvegicus [8] = experiment: Antiobesity activity in po dosed high fat diet-induced obese Sprague-Dawley rat assessed as reduction of food intake administered daily for 3 days; type: functional; details: 72 h, read-out: MED
# Procedure, shortened: (§3)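 Male Sprague–Dawley rats (~300 g, n = 5 per group) were acclimatized for seven days to a high-fat diet (45% kcal from fat). They received three consecutive daily oral gavage doses 1.5 h before the dark cycle. Vehicle was SEDDS:H2O 10:90, with SEDDS made of Miglyol 812 10%, triacetin 30%, polysorbate 80 20% and Capmul MCM 30%. Food intake was recorded during dosing, and liver TG was measured afterwards, both against vehicle.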
# Rattus norvegicus [9] = experiment: Antiobesity activity in high fat diet-induced obese Sprague-Dawley rat assessed as reduction of food intake at 100 mg/kg, po administered daily for 3 days relative to control; type: functional; design: scale not given: the % may be the effect or the level left; procedure, shortened: as §3
# Rattus norvegicus [10] = experiment: Antiobesity activity in high fat diet-induced obese Sprague-Dawley rat assessed as reduction in body weight at 10 mg/kg, po administered daily for 3 days relative to dirlotapide; type: functional; design: scale not given: the % may be the effect or the level left
# Rattus norvegicus [11] = experiment: Antiobesity activity in high fat diet-induced obese Sprague-Dawley rat assessed as reduction of food intake at 10 mg/kg, po administered daily for 3 days relative to dirlotapide; type: functional; design: scale not given: the % may be the effect or the level left; procedure, shortened: as §3
# Rattus norvegicus [12] = experiment: Drug metabolism in rat assessed as formation of 2-(4'-tert-butylbiphenyl-2-ylcarboxamido)-N-(2-(methylamino)-2-oxo-1-phenylethyl)quinoline-6-carboxamide at 30 mg/kg, po administered as single dose; type: ADME, organism-based; design: dose 30 mg/kg, route oral; details: in vivo
# Rattus norvegicus [13] = experiment: Antiobesity activity in high fat diet-induced obese Sprague-Dawley rat assessed as reduction of food intake at 10 mg/kg, po administered with 25% SDD formulation daily for 3 days relative to dirlotapide; type: functional; design: scale not given: the % may be the effect or the level left
# Procedure, shortened: (§4)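 Three-day oral dosing study in male Sprague–Dawley rats (~300 g, n = 5 per group) fed a high-fat diet (45% kcal from fat). Animals received daily gavage doses 1.5 h before the dark cycle. Compound was given as a spray-dried dispersion made by spray drying compound with hydroxypropylmethylcellulose acetate succinate. Food intake was recorded during dosing and liver TG measured afterwards, both against vehicle.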
# Rattus norvegicus [14] = experiment: Antiobesity activity in po dosed high fat diet-induced obese Sprague-Dawley rat assessed as reduction of reduction of triglyceride accumulation in liver administered daily for 3 days; type: functional; details: 72 h, read-out: MED
# Procedure, shortened: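 Male Sprague–Dawley rats (about 300 g; n = 5 per group) were acclimatized for seven days to a high-fat diet (45% kcal from fat). They received three consecutive daily oral gavage doses in SEDDS:H₂O 10:90 vehicle 1.5 h before the dark cycle. Food intake was recorded, and liver TG was then measured against the vehicle group.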
# Rattus norvegicus [15] = experiment: Antiobesity activity in high fat diet-induced obese Sprague-Dawley rat assessed as reduction in body weight at 1 mg/kg, po administered daily for 3 days relative to control; type: functional; design: scale not given: the % may be the effect or the level left
# Rattus norvegicus [16] = experiment: Antiobesity activity in high fat diet-induced obese Sprague-Dawley rat assessed as reduction of body weight at 30 mg/kg, po qd for 7 days; type: functional; design: scale not given: the % may be the effect or the level left; procedure, shortened: as §1
# Rattus norvegicus [17] = experiment: Antiobesity activity in high fat diet-induced obese Sprague-Dawley rat assessed as reduction in body weight at 3 mg/kg, po administered daily for 3 days relative to control; type: functional; design: scale not given: the % may be the effect or the level left
# Rattus norvegicus [18] = experiment: Antiobesity activity in high fat diet-induced obese Sprague-Dawley rat assessed as triglyceride accumulation in liver at 3 mg/kg, po administered daily for 3 days relative to control; type: functional, organism-based; design: dose 3 mg/kg; procedure, shortened: as §3
# Rattus norvegicus [19] = experiment: Antiobesity activity in high fat diet-induced obese Sprague-Dawley rat assessed as reduction of food intake at 3 mg/kg, po qd for 7 days relative to control; type: functional; design: scale not given: the % may be the effect or the level left; procedure, shortened: as §1
# [20] = Oral bioavailability in rat at 30 mg/kg; type: ADME, organism-based; details: in vivo
# Rattus norvegicus [21] = experiment: Antiobesity activity in high fat diet-induced obese Sprague-Dawley rat assessed as reduction of food intake at 1 mg/kg, po administered daily for 3 days relative to control; type: functional; design: scale not given: the % may be the effect or the level left; procedure, shortened: as §3
# [22] = AUC in high fat diet-induced obese Sprague-Dawley rat at 10 mg/kg, po qd for 7 days; type: ADME, organism-based; design: dose 10 mg/kg, route oral; details: plasma; procedure, shortened: as §1
# Rattus norvegicus [23] = experiment: Antiobesity activity in high fat diet-induced obese Sprague-Dawley rat assessed as reduction of food intake at 10 mg/kg, po administered with 25% SDD formulation daily for 3 days relative to control; type: functional; design: scale not given: the % may be the effect or the level left; procedure, shortened: as §4
# Rattus norvegicus [24] = experiment: Antiobesity activity in high fat diet-induced obese Sprague-Dawley rat assessed as reduction in body weight at 3 mg/kg, po administered daily for 3 days relative to dirlotapide; type: functional; design: scale not given: the % may be the effect or the level left
# Rattus norvegicus [25] = experiment: Antiobesity activity in high fat diet-induced obese Sprague-Dawley rat assessed as triglyceride accumulation in liver at 30 mg/kg, po administered daily for 3 days relative to control; type: functional; procedure, shortened: as §3
# [26] = AUC in high fat diet-induced obese Sprague-Dawley rat at 3 mg/kg, po qd for 7 days; type: ADME, organism-based; design: dose 3 mg/kg, route oral; details: plasma; procedure, shortened: as §1
# Rattus norvegicus [27] = experiment: Drug metabolism in rat assessed as formation of 2-(2'-(6-(2-((4-fluorobenzyl)(methyl)amino)-2-oxo-1-phenylethylcarbamoyl)quinolin-2-ylcarbamoyl)biphenyl-4-yl)-2-methylpropanoic acid at 30 mg/kg, po administered as single dose; type: ADME, organism-based; design: dose 30 mg/kg, route oral; details: in vivo
# Rattus norvegicus [28] = experiment: Antiobesity activity in high fat diet-induced obese Sprague-Dawley rat assessed as reduction in body weight at 100 mg/kg, po administered daily for 3 days relative to dirlotapide; type: functional; design: scale not given: the % may be the effect or the level left
# Rattus norvegicus [29] = experiment: Antiobesity activity in high fat diet-induced obese Sprague-Dawley rat assessed as reduction of triglyceride accumulation in liver at 30 mg/kg, po qd for 7 days relative to control; type: functional; design: scale not given: the % may be the effect or the level left; procedure, shortened: as §1
# Rattus norvegicus [30] = experiment: Toxicity in high fat diet-induced obese Sprague-Dawley rat assessed as change in serum ALT level at 3 mg/kg, po qd for 7 days relative to control; type: organism-based; design: dose 3 mg/kg, route oral; details: in vivo, 168 h; procedure, shortened: as §2
compound,measurement,setting,value
CN(Cc1ccc(F)cc1)C(=O)[C@@H](NC(=O)c1ccc2nc(NC(=O)c3ccccc3-c3ccc(C(C)(C)C)cc3)ccc2c1)c1ccccc1,Activity,Rattus norvegicus [1],32%
same,Activity,Rattus norvegicus [2],85%
same,minimal effective dose,Rattus norvegicus [3],3 mg/kg
same,Activity,Rattus norvegicus [4],51%
same,Activity,Rattus norvegicus [5],237%
same,Drug metabolism,Rattus norvegicus [6],Active
same,Activity,Rattus norvegicus [7],143%
same,minimal effective dose,Rattus norvegicus [8],3 mg/kg
same,Activity,Rattus norvegicus [9],47%
same,Activity,Rattus norvegicus [10],97%
same,Activity,Rattus norvegicus [11],46%
same,Drug metabolism,Rattus norvegicus [12],Active
same,Activity,Rattus norvegicus [13],8%
same,minimal effective dose,Rattus norvegicus [14],3 mg/kg
same,Activity,Rattus norvegicus [15],32%
same,Activity,Rattus norvegicus [16],220%
same,Activity,Rattus norvegicus [17],67%
same,Activity,Rattus norvegicus [18],inactive
same,Activity,Rattus norvegicus [19],25%
same,bioavailability,[20],< 3%
same,Activity,Rattus norvegicus [21],12%
same,AUC at 168 h,[22],42 ng·h/mL
same,Activity,Rattus norvegicus [23],33%
same,Activity,Rattus norvegicus [24],10%
same,Activity,Rattus norvegicus [25],102%
same,AUC at 168 h,[26],12 ng·h/mL
same,Drug metabolism,Rattus norvegicus [27],Active
same,Activity,Rattus norvegicus [28],75%
same,Activity,Rattus norvegicus [29],212%
same,Activity,Rattus norvegicus [30],168%
